This is a sample that favours compounds with a hit; in the whole collection about 4.7% have one here.
RGS4 block – RGS4 inhibitors, primary screen, cell-based, HEK293 M3R inducible RGS4, calcium flux | Regulator of G-protein signaling 4 (Homo sapiens), P49798 | Fluo-4 calcium flux; hits give high values; triggered by carbachol at its EC20 | 310,000 tested, 0.45% active | B-score at 10 µM | AID 463165, 2010;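 active means B-score, a plate-corrected calcium signal, over three deviations above library mean, with baseline fluorescence within five deviations of library mean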;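 further: RGS4 expression induced by doxycycline in cells with stable M3 receptor; B-score is computed from the integrated fluorescence ratio over baseline after carbachol; higher B-score means a larger calcium signal and so more RGS4 inhibition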
Target sequence (P49798 whole entry, looked up): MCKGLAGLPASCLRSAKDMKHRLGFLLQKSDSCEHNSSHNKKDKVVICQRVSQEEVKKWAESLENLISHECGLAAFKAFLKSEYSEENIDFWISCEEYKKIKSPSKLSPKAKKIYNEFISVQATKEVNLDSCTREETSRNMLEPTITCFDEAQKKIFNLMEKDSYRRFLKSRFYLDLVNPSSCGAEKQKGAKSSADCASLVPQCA
MrgX1 ag – agonists of human MrgX1 receptor, primary screen, HEK293 cells, Fluo-4 calcium flux; AID 588627, 2011; 310,000 tested, 0.44% active; Fluo-4 calcium fluorescence, agonist mode; hits give high values; B-score at 10 µM; Mas-related G-protein coupled receptor member X1 (Homo sapiens), Q96LB2;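 active means calcium response B-score plate-corrected fluorescence ratio at least 3 library SD, with starting fluorescence B-score inside 5 SD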
Target sequence (Q96LB2 whole entry, looked up): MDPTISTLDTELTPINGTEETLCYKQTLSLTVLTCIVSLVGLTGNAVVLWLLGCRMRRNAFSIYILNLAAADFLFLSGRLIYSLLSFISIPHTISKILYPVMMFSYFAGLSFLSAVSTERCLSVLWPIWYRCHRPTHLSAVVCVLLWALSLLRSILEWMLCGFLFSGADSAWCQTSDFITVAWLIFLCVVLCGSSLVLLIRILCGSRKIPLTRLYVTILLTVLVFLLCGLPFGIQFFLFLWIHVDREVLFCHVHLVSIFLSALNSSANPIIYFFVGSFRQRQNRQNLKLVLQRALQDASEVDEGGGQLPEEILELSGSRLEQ
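Assay system: MrgX1-expressing HEK293 cells / Amount: fifteen thousand cells per well / Doses: test compound in the initial addition of three / Timing: cells plated overnight, dye loaded 0.5 h 37 °C, 0.5 h room temperature / Technique: kinetic calcium dye fluorescence, Fluo-4 NW / Control set: positive and negative controls per plate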
MrgX1 antag – antagonists of human MrgX1 receptor, primary screen, HEK293 cells, Fluo-4 calcium flux. Mas-related G-protein coupled receptor member X1 (Homo sapiens), Q96LB2. BAM8-22 antagonism; hits give low values. B-score at 10 µM. 310,000 tested, 1.3% active. AID 588676, 2011;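 active means calcium-response B-score plate-corrected more than 3 library SD below zero, starting fluorescence within 5 deviations, no agonist response on first addition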;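 further: peak minus trough fluorescence over baseline after final BAM8-22 challenge near maximal dose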
KCC2 mod – KCC2 cotransporter modulators, thallium flux, primary screen, cell-based, HEK293 KCC2, FluoZin-2 fluorescence, MLSMR | Solute carrier family 12 member 5 (Homo sapiens), Q9H2X9 | KCC2 cells, thallium flux FluoZin-2 fluorescence | B-score of Tl+ flux slope (higher = more flux/activation; lower = inhibition) at 10 µM | 190,000 tested, 2.2% active;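 active means thallium flux slope and its plate-corrected score both differing from the plate sample mean at a set confidence after two filtering rounds, in either direction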;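 further: slope of fluorescence scaled to starting intensity during 10 to 20 s after thallium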
RGS4 act – RGS4 potentiators or activators, primary screen, cell-based, HEK293 M3R inducible RGS4, calcium flux | 310,000 tested, 0.92% active | carbachol calcium flux Fluo4; hits give low values | B-score at 10 µM | AID 463111, 2010;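 active means B-score of the integrated calcium signal more than 4 SD below the library mean, with starting fluorescence not abnormally high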;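 further: negative B-score means reduced calcium response which marks RGS4 activation or potentiation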
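Material: M3R-expressing HEK293 line, RGS4 induced by doxycycline | Schedule: Overnight RGS4 induction, 30 min dye load 37 °C, 20 min compound RT | Measured by: Fluo4 fluorescence kinetic imaging of calcium | Read-out: Integrated calcium ratio converted to B score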
MrgX1 allo act – positive allosteric modulators of MrgX1, primary screen, HEK293 cells, Fluo-4 calcium flux; Mas-related G-protein coupled receptor member X1 (Homo sapiens), Q96LB2; FDSS; hits give high values; B-score at 10 µM; 310,000 tested, 0.63% active; AID 588675, 2011;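 active means plate-corrected calcium response at least 3 library SD above typical, normal starting fluorescence, not activating the receptor alone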;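 further: compound read alongside a low EC10 to EC30 dose of BAM8-22 agonist; peak minus trough fluorescence over baseline measured at the second addition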
Starred values were filed as active, the others as inactive; i = inactive; . = not tested or not shown.

SMILES	RGS4 block	MrgX1 ag	MrgX1 antag	KCC2 mod	RGS4 act	MrgX1 allo act
COn1c(-c2ccccc2)c(C=O)c2ccccc21	i	i	i	.	i	19*
COc1ccc(N2CCN(Cc3cc4c(cc3Br)OCCO4)CC2)cc1	i	i	i	.	-7*	i
COCCNC(=O)C1Cc2cc(S(=O)(=O)N3CCCC3)ccc2N1C(C)=O (centres undefined)	i	i	i	.	i	i
CCCCCCc1nc2ccccc2c(=O)n1N	i	i	i	.	i	9.1*
S=C(Nc1ccc(Cl)cc1)c1nc2ccccc2[nH]1	i	i	i	30*	i	i
Cc1cccc(Nc2nc(NCc3ccco3)nc(N)c2[N+](=O)[O-])c1	i	i	i	0.9	i	i
Cc1ccc(S(=O)(=O)N2[C@@H](c3ccccc3)C(C(=O)O)=CC[C@H]2c2ccc(Cl)c(Cl)c2)cc1	.	i	i	.	.	i
Nc1ccc(N)c(C(=O)O)c1	i	i	-5.6*	.	i	i
S=C(Nc1ccccc1)Nc1cc(Cl)ccc1Oc1ccccc1	i	i	i	.	i	9.1*
O=C(Oc1ccc(C(=S)N2CCOCC2)cc1)c1cccc(Cl)c1	i	i	i	.	i	i
N#C/C(=C/c1ccc(N2CCCCC2)o1)C(=O)Nc1ccc(Cl)cc1	i	i	-7.8*	.	i	i
O=C(O)c1cc(-c2ccc3c(c2)OCCO3)n[nH]1	i	i	i	-0.0081	i	i
CCN1/C(=C/C=C/c2oc3ccc4ccccc4c3[n+]2CC)Oc2ccc3ccccc3c21	i	i	-7.8*	.	-9*	i
O=C(NCCCc1ccncc1)C1CCC(=O)N(CCc2cccc(F)c2)C1 (centres undefined)	i	i	i	.	i	i
Cc1ccc(SCC(=O)Nc2ccc(N3CCN(C)CC3)c(F)c2)c(C)c1	i	i	i	-0.73	-7.6*	i
COc1ccc(/C=N/NC(=O)CSc2ccccn2)cc1OC	i	i	i	.	i	i
O=C(COc1cccc([N+](=O)[O-])c1)NN1C(=O)c2ccccc2C1=O	i	i	i	.	i	i
CCOc1ccc(C(=O)NCC(=O)N2CCN(C/C=C/c3ccccc3)CC2)cc1OCC	i	i	i	.	-7.2*	i
CSC(=S)N/N=C(\C)c1ccc(Br)cc1	i	i	i	84*	i	i
Clc1cccc(-c2ccc(/C=N/n3cnnc3)o2)c1	i	i	i	0.19	i	i
CCC1=NN2C(=N)/C(=C\c3ccc(OCCOc4ccc(NC(C)=O)cc4)cc3)C(=O)N=C2S1	i	i	i	.	i	11*
CC(=O)c1cccc(OCC(O)CNCCOc2ccc(C)cc2)c1 (centres undefined)	i	i	i	.	i	i
CCN1C(=O)CC2(C[N+]3(C)CCC2CC3)C1=O (centres undefined)	i	i	i	-1.1	-7.2*	i
Fc1cnc(N2CCOCC2)nc1N1CCc2ccccc21	i	i	i	-3.3*	i	i
COc1cc(NC(=O)CCN2CC(C)OC(C)C2)cc(OC)c1 (centres undefined)	i	i	i	.	i	i
SMILES	RGS4 block	MrgX1 ag	MrgX1 antag	KCC2 mod	RGS4 act	MrgX1 allo act
CCNC(=S)N/N=C(\C)c1cc2ccccc2o1	i	i	i	9.1*	i	i
Cc1cc(C)nc(N(C#N)CCOc2ccc(Cl)cc2)n1	i	i	i	-1.6	i	i
CCCc1ccc2oc(C(=O)N3CCN(c4cnccn4)CC3)c(C)c2c1	i	i	i	.	i	i
Cc1cc(N2CCCC2)ccc1/C=C1/C(=O)N(C)C(=S)N1C	i	i	i	0.031	i	i
CC(C)(C)C(=O)c1no[n+]([O-])c1/C(=N/O)C(C)(C)C	i	37*	i	-0.15	i	i
CCNC(=S)N/N=C1\CCCCc2ccccc21	i	i	i	6.6*	i	i
COc1ccc(C(=O)N2c3ccccc3C=CC2C#N)cc1 (centres undefined)	i	i	i	-0.13	-7.4*	i
O=C(C1CCC(=O)N(C2CCCC2)C1)N1CCN(Cc2cccc(F)c2)CC1 (centres undefined)	i	i	i	.	i	i
CC(C)Oc1cccc(C(=O)NC(=S)Nc2cccc(C(F)(F)F)c2)c1	i	i	i	1.8	i	i
COc1ccc(/C=C(\NC(=O)c2cccs2)C(=O)Nc2cccc3ccccc23)cc1OC	i	28*	i	0.68	i	i
O=C(Nc1ccccc1Cl)C1(c2ccccc2)CC1(Cl)Cl (centres undefined)	i	i	i	-0.22	-7*	i
COc1ccc(-n2nc(C(=O)NCC(=O)Nc3ccc(F)cc3)c3ccccc3c2=O)cc1	i	i	i	.	i	i
COc1cccc(C(=O)Nc2nc(-c3ccccc3)c(-c3ccccc3)o2)c1	i	i	i	29*	i	i
O=C(Cn1cc(S(=O)(=O)Cc2ccccc2F)c2ccccc21)N1CCOCC1	i	i	i	.	i	i
Cc1nn(Cc2ccccc2)c(Cl)c1/C=C/C(=O)OC(C)C(=O)N1CCCC1 (centres undefined)	i	i	-5.9*	0.24	i	i
CCc1cccc(NC(=O)c2ccc(CNc3c(N4CCCC4)c(=O)c3=O)cc2)c1	i	i	i	0.61	i	i
COc1cc(NC(=O)CN(C)CCOc2ccccc2)c(C)cc1[N+](=O)[O-]	i	i	i	.	i	i
CCn1c(SCc2cccc(C(F)(F)F)c2)nnc1-c1ccco1	i	i	-6.4*	-1.8	i	i
